Assay results taken from ChEMBL document CHEMBL3826940, “Amphipathicity Determines Different Cytotoxic Mechanisms of Lysine- or Arginine-Rich Cationic Hydrophobic Peptides in Cancer Cells” (J Med Chem, 2016).

Each compound was assayed on HeLa (assay: Membranolytic activity in human HeLa cells expressing GFP after 5 mins by fluorescence leakage assay).
Type: functional, cell-based
Method in brief: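 GFP-expressing HeLa cells (1 × 10^4/well, grown 24 h) were treated with peptides at various concentrations in PBS for 5 min. Supernatant was collected after centrifugation at 1000g and its fluorescence read at 485/535 nm. 1% Triton X-100 defined 100% leakage, and LC50 was calculated from three independent experiments.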

| Compound | LC50 |
| --- | --- |
| CC(C)C[C@H](NC(=O)[C@H](CCCNC(=N)N)NC(=O)[C@H](CC(C)C)NC(=O)[C@H](CC(C)C)NC(=O)[C@H](CCCNC(=N)N)NC(=O)[C@H](CCCNC(=N)N)NC(=O)[C@H](CC(C)C)NC(=O)[C@H](CCCNC(=N)N)NC(=O)[C@H](CC(C)C)NC(=O)[C@H](CC(C)C)NC(=O)[C@H](CCCNC(=N)N)NC(=O)[C@H](CC(C)C)NC(=O)[C@H](CC(C)C)NC(=O)[C@H](CCCNC(=N)N)NC(=O)CNC(=O)CNC(=O)[C@@H](N)Cc1cnc[nH]1)C(N)=O | 25.9 µM |
| H-HGGKLLKLLKKLLKLLK-NH2 | 3.6 µM |
| H-HGGKLLKLLKLKKLLKL-NH2 | 38.8 µM |
| H-HGGRLLRLLRRLLRLLR-NH2 | 3.9 µM |
